The source of these data is ChEMBL document CHEMBL4354800, “Amphiphilic nebramine-based hybrids Rescue legacy antibiotics from intrinsic resistance in multidrug-resistant Gram-negative bacilli” (Eur J Med Chem, 2019).

Data set [1] has as its system Pseudomonas aeruginosa. Description: Potentiation of moxifloxacin-induced antibacterial activity against wild type Pseudomonas aeruginosa PAO1 assessed as fold reduction in moxifloxacin MIC at 7.5 uM incubated for 18 hrs by broth microdilution method. The format is functional. The gist of the method:
(§1)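 CLSI broth microdilution. Overnight cultures were set to 0.5 McFarland in saline, diluted 1:50 in Mueller-Hinton broth to a final 5 × 10^5 CFU/mL, and incubated 18 h at 37 °C against 2-fold antibiotic dilutions. A fixed adjuvant level was present throughout. MIC = lowest concentration with no visible turbidity, confirmed at 590 nm. Potentiation = fold drop in antibiotic MIC versus antibiotic alone.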
For orientation: Dilution methods test growth across graded concentrations, often in twofold steps.

For data set [2], the system named is Pseudomonas aeruginosa. Description: Potentiation of minocycline-induced antibacterial activity against wild type Pseudomonas aeruginosa PAO1 assessed as fold reduction in minocycline MIC at 7.5 uM incubated for 18 hrs by broth microdilution method. The format is functional. The essentials:
(§2)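 Antibiotic MIC determined by CLSI broth microdilution (MHB, 5 × 10^5 CFU/mL, 18 h, 37 °C), once alone and once with a fixed concentration of the adjuvant. Potentiation is the ratio of the antibiotic MIC alone to its MIC in the presence of the adjuvant.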

The subject of data set [3] is Pseudomonas aeruginosa. Description: Synergistic antibacterial activity against MDR/XDR Pseudomonas aeruginosa isolate PA264-104354 harboring GyrA T83I mutant assessed as fractional inhibitory concentration index in presence of moxifloxacin incubated for 18 hrs by broth microdilution method. Type of data set: functional. The gist of the method:
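Checkerboard synergy assay. Antibiotic and adjuvant in twofold dilutions in Mueller-Hinton broth. Inoculum 5 × 10^5 CFU/mL from a 0.5 McFarland suspension, 18 h at 37 °C, MIC read by turbidity and confirmed at 590 nm. FIC = MIC in combination / MIC alone for each agent, FICI = sum. Interpreted as ≤0.5 synergy, 0.5–4 no interaction, >4 antagonism.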

Data set [4] has as its system Pseudomonas aeruginosa. Description: Potentiation of minocycline-induced antibacterial activity against MDR/XDR Pseudomonas aeruginosa isolate PA262-101856 harboring GyrA T83I mutant assessed as fold reduction in minocycline MIC at 7.5 uM incubated for 18 hrs by broth microdilution method. The format is functional.
Data set [5] concerns Pseudomonas aeruginosa. Description: Potentiation of minocycline-induced antimicrobial activity against MDR/XDR Pseudomonas aeruginosa isolate 91433 devoid of GyrA Thr83Ile mutant assessed as minocycline MIC50 incubated for 18 hrs by broth microdilution method (reference value: 16 microg/ml). Type of data set: functional. Particulars: isolate 91433, 18 h.
For data set [6], the system named is Pseudomonas aeruginosa. Description: Potentiation of rifampicin-induced antimicrobial activity against MDR/XDR Pseudomonas aeruginosa isolate 100036 harboring GyrA Thr83Ile mutant assessed as rifampicin MIC50 incubated for 18 hrs by broth microdilution method (reference value: 8 microg/ml). The settings on record: isolate 100036, 18 h. The format is functional.

In data set [7] the test system is Pseudomonas aeruginosa. Description: Potentiation of rifampicin-induced antimicrobial activity against MDR/XDR Pseudomonas aeruginosa isolate PA259-96918 harboring GyrA Thr83Ile mutant assessed as rifampicin MIC50 incubated for 18 hrs by broth microdilution method (reference value: 8 microg/ml). The settings on record: isolate PA259-96918, 18 h. The format is functional.

Data set [8] deals with Pseudomonas aeruginosa. Description: Potentiation of rifampicin-induced antimicrobial activity against MDR/XDR Pseudomonas aeruginosa isolate 101243 devoid of GyrA Thr83Ile mutant assessed as rifampicin MIC50 incubated for 18 hrs by broth microdilution method (reference value: 8 microg/ml). The format is functional. Particulars: isolate 101243, 18 h.
In data set [9] the test system is Acinetobacter baumannii. Description: Synergistic antibacterial activity against multidrug-resistant Acinetobacter baumannii AB027 assessed as fractional inhibitory concentration index in presence of minocycline incubated for 18 hrs by broth dilution method. The format is functional.
Data set [10] concerns Acinetobacter baumannii. Description: Synergistic antibacterial activity against multidrug-resistant Acinetobacter baumannii AB031 assessed as fractional inhibitory concentration index in presence of minocycline incubated for 18 hrs by broth dilution method. Type of data set: functional.
Data set [11] concerns Pseudomonas aeruginosa. Description: Potentiation of ciprofloxacin-induced antibacterial activity against MDR/XDR Pseudomonas aeruginosa isolate PA260-97103 harboring GyrA T83I mutant assessed as fold reduction in ciprofloxacin MIC at 9 uM incubated for 18 hrs by broth microdilution method. The format is functional.
The subject of data set [12] is Pseudomonas aeruginosa. Description: Potentiation of ciprofloxacin-induced antibacterial activity against MDR/XDR Pseudomonas aeruginosa isolate 100036 harboring GyrA T83I mutant assessed as fold reduction in ciprofloxacin MIC at 9 uM incubated for 18 hrs by broth microdilution method. Type of data set: functional.
The subject of data set [13] is Pseudomonas aeruginosa. Description: Potentiation of rifampicin-induced antibacterial activity against MDR/XDR Pseudomonas aeruginosa isolate PA260-97103 harboring GyrA T83I mutant assessed as fold reduction in rifampicin MIC at 9 uM incubated for 18 hrs by broth microdilution method. The format is functional. The gist of the method:
as §1

For data set [14], the system named is Acinetobacter baumannii. Description: Synergistic antibacterial activity against multidrug-resistant Acinetobacter baumannii AB92247 assessed as fractional inhibitory concentration index in presence of minocycline incubated for 18 hrs by broth dilution method. Type of data set: functional.
Data set [15] deals with Acinetobacter baumannii. Description: Synergistic antibacterial activity against multidrug-resistant Acinetobacter baumannii AB110193 assessed as fractional inhibitory concentration index in presence of rifampicin incubated for 18 hrs by broth dilution method. Type of data set: functional.
The subject of data set [16] is Klebsiella pneumoniae. Description: Potentiation of minocycline-induced antibacterial activity against Klebsiella pneumoniae 113250 assessed as fold reduction in minocycline MIC at 4.1 uM incubated for 18 hrs by broth dilution method. Type of data set: functional. The essentials:
as §2

Data set [17] has as its system Klebsiella pneumoniae. Description: Potentiation of minocycline-induced antibacterial activity against Klebsiella pneumoniae 113254 assessed as fold reduction in minocycline MIC at 4.1 uM incubated for 18 hrs by broth dilution method. Type of data set: functional. The gist of the method:
as §2

Data set [18] relates to Klebsiella pneumoniae. Description: Potentiation of rifampicin-induced antibacterial activity against Klebsiella pneumoniae 113254 assessed as fold reduction in rifampicin MIC at 4.1 uM incubated for 18 hrs by broth dilution method. The format is functional. The gist of the method: as §2
Data set [19] in a line: Hemolytic activity against porcine erythrocytes assessed as hemoglobin release at 512 ug/ml incubated for 1 hr by spectrophotometric analysis relative to control. The settings on record: pig, read-out: Activity. Type of data set: ADME, cell-based, Sus scrofa, Erythrocyte. The gist of the method:
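Porcine erythrocytes were washed three times in PBS and used at 3 × 10^8 cells/mL final. Compounds were serially diluted in PBS at twice the final concentration, mixed with an equal volume of cells, and incubated 1 h at 37 °C. After centrifugation (1000 g, 4 °C, 10 min), hemoglobin in the supernatant was read at 570 nm. Percent hemolysis was scaled between PBS (0%) and 0.1% Triton X-100 (100%).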

The test system of data set [20] is Pseudomonas aeruginosa. Description: Antimicrobial activity against XDR Pseudomonas aeruginosa isolate PA264 infected in Galleria mellonella larvae assessed as survival rate at 25 mg/kg co-administered with 25 mg/kg rifampicin at 2 hrs post-inoculation measured after 24 hrs relative to control. The format is functional. The gist of the method:
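G. mellonella larvae were injected with ~5 CFU of P. aeruginosa PA264 (10 µL of 5 × 10^2 CFU/mL in PBS) and held 2 h at 37 °C. A single 10 µL injection followed: monotherapy or rifampicin + compound (25+25, 50+50 or 75+75 mg/kg), with PBS as control. Larvae kept at 37 °C were scored every 6 h to 24 h; dead = no response to touch. n = 30 (two runs of 15); Kaplan-Meier.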

The test system of data set [21] is Enterobacter cloacae. Description: Potentiation of minocycline-induced antibacterial activity against Enterobacter cloacae 117029 assessed as fold reduction in minocycline MIC at 4.1 uM incubated for 18 hrs by broth dilution method. Type of data set: functional. The gist of the method: as §2

Take `COc1c(N2C[C@@H]3CCCN(CCCCCCCCCCCCO[C@@H]4[C@@H](O)[C@H](N)C[C@H](N)[C@H]4O[C@H]4O[C@H](CN)[C@@H](O)C[C@H]4N)[C@@H]3C2)c(F)cc2c(=O)c(C(=O)O)cn(C3CC3)c12.Cl.Cl.Cl.Cl.Cl`: the “fold change (FC)” value turned out to be 8 in data set [1], 8 in data set [2] and 32 in data set [4]. The “fractional inhibitory concentration index (FICI)” value in data set [3] is on record as 0.09; in [9], over 1; in data set [10], over 1. In addition, the MIC50 in [5] was 0.5 µg/mL; in data set [6], 0.06 µg/mL; in [7] it was 0.06 µg/mL; in [8], 0.06 µg/mL.

Turning to `Cl.Cl.Cl.Cl.Cl.Cl.NC[C@H]1O[C@H](O[C@H]2[C@H](OCCCCCCCCCCN3CCN(Cc4cccc5ccccc45)CC3)[C@@H](O)[C@H](N)C[C@@H]2N)[C@H](N)C[C@@H]1O`, the “fold change (FC)” value in data set [11] was found to be 8; in data set [12] it was 8; in data set [13] it was 64.

Consider `Cl.Cl.Cl.Cl.Cl.NC[C@H]1O[C@H](O[C@H]2[C@H](OCCCCCCCCCCCCN3CCN(c4cc5c(cc4F)c(=O)c(C(=O)O)cn5C4CC4)CC3)[C@@H](O)[C@H](N)C[C@@H]2N)[C@H](N)C[C@@H]1O`, for which the “fractional inhibitory concentration index (FICI)” value in data set [14] is 0.531; in [15] it was 0.016 - 0.031. Further, the “fold change (FC)” value was 2 in data set [16], 2 in [17], 64 in data set [18] and 16 in data set [21]. Moreover, in data set [19], the hemolysis at 1 h, 512 ug/ml is under 10%. Further, the survival at 25 mg/kg in data set [20] is 13%.

One may read the MIC50 as the lowest concentration that inhibits either 50% of growth or 50% of the strains tested, depending on the study.
